Compound activity as filed in PubChem.
In the library only some 4.5% were active in any assay of this set; here they are far more common.
OX1R antag-1: OX1R (human) antagonism. OX1R-expressing cells, FRET antagonist read-out. inhibition, % at 6.6 µM. AID 485270. O43613. hit rate 1.8% among 330,000; in the data active means inhibition mostly above about 38%, no sharp cut-off; inactive means mostly below about 40%;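 further: 0% = agonist challenge alone and 100% = reference antagonist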
TAAR1 antagonist: human TAAR1 antagonism. Q96RJ0. inhibition, % at 3 µM. CHO RD-HGA16 TAAR1, Fluo-8 calcium fluorescence, antagonist. hit rate 1.5% among 360,000. AID 624466;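 active means inhibition above a per-plate cutoff, the mean inhibition of test compounds on that plate plus 3 SD, cut at about 49% in these data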;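 further: 0% = DMSO plus EC80 beta-PEA response and 100% = DMSO alone without agonist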
Target sequence (Q96RJ0 whole entry, looked up): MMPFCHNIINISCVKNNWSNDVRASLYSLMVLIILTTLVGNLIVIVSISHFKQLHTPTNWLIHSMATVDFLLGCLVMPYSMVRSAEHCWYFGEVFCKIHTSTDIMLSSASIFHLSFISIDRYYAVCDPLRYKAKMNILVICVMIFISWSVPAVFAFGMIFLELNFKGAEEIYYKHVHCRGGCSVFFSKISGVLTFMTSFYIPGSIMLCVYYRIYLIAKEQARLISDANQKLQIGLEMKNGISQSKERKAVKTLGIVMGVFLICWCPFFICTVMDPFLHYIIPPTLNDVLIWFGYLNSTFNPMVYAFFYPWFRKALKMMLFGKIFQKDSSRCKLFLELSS
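Test system: hTAAR1-expressing CHO RD-HGA16 cells, Gα16-coupled; Probe or stimulus: EC80 β-phenethylamine stimulus; Compound dosing: single nominal final test compound concentration of 3 µM; Timing: 140 s kinetic read after compound, 140 s after agonist; Signal: Fluo-8 calcium-sensitive fluorescence; Measure: % inhibition of agonist calcium response; Controls: DMSO and EC80 PEA controls.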
CHO parental Ca: signal in parental CHO cells, OX1R antagonist counter-screen; hit rate 0.63% among 330,000; inhibition, % at 5.6 µM; AID 463079; parental CHO-K1, ATP-induced calcium, Fluo-8 fluorescence;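 active means inhibition above that plate's mean sample inhibition plus 3 SD, cut at about 26% in these data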;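 further: 0% = ATP-challenged DMSO wells and 100% = DMSO wells without ATP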
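Measured by: calcium-sensitive Fluo-8 fluorescence / Test system: CHO parental line / Controls: ATP-challenged DMSO wells low, unchallenged DMSO wells high / Measure: % inhibition / Compound: single nominal dose of 5.6 µM per compound / Replicates: single well per compound, no replicates / Reagent: ATP as calcium-mobilizing challenge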
OX1R antag-2: antagonists of human orexin 1 receptor. O43613. CHO/OX1R cells, Fluo-8 calcium fluorescence, orexin A. inhibition, % at 5 µM. hit rate 0.43% among 330,000. AID 434989;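 active means inhibition above its plate's threshold, mean inhibition of all tested compounds on the plate plus 3 SD, cut at about 37% in these data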;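 further: 0% = orexin A challenge wells and 100% = SB-334867-A antagonist wells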
TAAR1 agonist: human TAAR1 agonism; Q96RJ0; AID 624467; activation, % at 3 µM; hit rate 0.99% among 360,000; CHO RD-HGA16 TAAR1, Fluo-8 calcium fluorescence; vehicle wells 0%, saturating PEA agonist 100%;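 active means activation above the mean activation of all test compounds in the run plus 3 SD, cut at about 38% in these data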
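System: CHO RD-HGA16 cells carrying human TAAR1 plus Gα16; Incubation: 17-24 h seeding, 75 min 37 °C dye, 30 min RT; Measured by: Fluo-8 fluorescence, 5 s baseline then 140 s kinetic read; Control set: DMSO and PEA EC100; Replication: single well for each compound.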
GPR7 antagonist: antagonists of human GPR7 (neuropeptides B/W receptor 1); inhibition, % at 4.4 µM; AID 1861; GPR7-expressing cells, fluorescence antagonist assay; hit rate 1.1% among 290,000; P48145; in the data active means inhibition above about 16%, passing the limit was not always enough;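 further: cells stimulated with the agonist NPW; 0% = agonist with vehicle and 100% = vehicle without agonist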
GPR7 antag cf: confirmation of human GPR7 antagonists | shares compounds with GPR7 antagonist | GPR7-expressing cells, calcium fluorescence antagonist mode | hit rate 52% among 2,400 | inhibition, % at 4.4 µM; in the data active means inhibition above about 24%;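 further: stimulated with the GPR7 agonist NPW; 0% = agonist plus vehicle and 100% = vehicle alone without agonist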
MCHR1 antag: counter-screen for GPR7 antagonists: antagonists of human MCHR1; MCHR1-expressing cells, fluorescence antagonist assay; hit rate 62% among 2,400; inhibition, % at 4.4 µM; shares compounds with GPR7 antagonist; AID 2148; in the data active means inhibition above about 22%;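 further: 0% = vehicle with agonist and 100% = vehicle without agonist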
* = called active by the depositor; x = not tested or not shown.

SMILES	OX1R antag-1	TAAR1 antagonist	CHO parental Ca	OX1R antag-2	TAAR1 agonist	GPR7 antagonist	GPR7 antag cf	MCHR1 antag
O=C(CCN1C(=O)c2ccccc2C1=O)Nc1ccc2c(c1)OCCO2	9	16	-12	-21	14	23*	0	-1
CC1CCN(C2=C(NS(=O)(=O)c3ccc(Cl)cc3)C(=O)c3ccccc3C2=O)CC1	30	-10	-32	-63	1	-10	x	x
CCCCN(C)C(=O)c1nc2ccccn2c1CN1CCN(C/C=C/c2ccccc2)CC1	16	15	-10	-17	3	26*	29*	21
Cc1ccc([N+](=O)[O-])cc1NC(=O)CN(C(=O)c1ccccc1Cl)C1CCCCC1	18	6	-24	-28	15	36*	39*	41*
COc1cc(/C=C(\C#N)C(=O)Nc2ccc(C(=O)O)cc2)ccc1OC(=O)c1cccc(F)c1	13	9	-2	1	0	31*	34*	4
O=C(NCCc1ccc(Cl)cc1)c1ccc2c(=O)[nH]c3c(C(=O)NCC4CCCO4)sc(=S)n3c2c1 (stereo unspecified)	x	1	x	x	-1	x	x	x
Cc1ccc(-n2c(-c3ccccc3)cc(/C=N/NC(=O)CC#N)c2-c2ccccc2)cc1	10	-3	3	-21	2	-9	x	x
CCc1ccc(C2CC(c3ccccc3C)n3nc(N)nc3N2)cc1 (stereo unspecified)	22	4	-8	11	7	25*	11	4
Clc1ccc(OCCOCCNCc2ccccc2)cc1Cl	-3	26	3	-16	23	90*	19	27*
Cc1cccc(OCC(O)Cn2c(=N)n(CCN3CCCCC3)c3ccccc32)c1 (stereo unspecified)	19	7	-19	-12	4	38*	45*	40*
O=C(COc1ccccc1Cl)NC1CC1	12	-14	-13	2	1	-24	x	x
CCOc1ccc(CCNC(=O)CCCn2nc(C)c3c(C)n(-c4ccccc4)nc3c2=O)cc1	13	-20	-38	-33	-2	-14	x	x
CCC(=O)N1CCN(c2ccccc2NC(=O)Cc2ccccc2)CC1	19	13	-15	-32	-1	22*	15	22*
O=C(Nc1ccc(-n2nncc2-c2ccco2)cc1)c1cccc(F)c1	11	35	-9	-3	4	39*	62*	49*
CC(C)[C@@H](C(=O)NC1CCCC1)N1C(=O)N2CCc3c([nH]c4ccccc34)[C@@]2(C)C1=O	32	6	-22	-29	-2	11	x	x
COc1ccc(C(=O)N(C(C)C)C(C)C)c(OC)c1	8	2	-3	-4	10	25*	14	8
CCOCC(=O)Nc1c(C(=O)N2CCN(c3ncccn3)CC2)oc2ccccc12	5	20	-2	-14	6	-3	x	x
COC(=O)[C@]12C[C@H](CC(=O)N3CCCCC3)C(=O)N(CCC3=CCCCC3)C1=C[C@H](C(C)(C)C)O[C@@H]2C	x	-44	x	x	-2	x	x	x
CC(=O)O[C@@H]1C[C@H]2C(C)(C)C(=O)C=C[C@]2(C)[C@H]2CC[C@@]3(C)[C@H](c4ccoc4)OC(=O)[C@H]4O[C@]43[C@@]21C	17	20	-6	-19	21	28*	42*	18
CSc1ccccc1CNc1nc(NCC2CC2)nc2ccsc12	x	38	x	x	17	x	x	x
COCCn1c(SCC(=O)Nc2ccccc2F)nnc1-c1ccoc1C	15	8	0	-20	4	5	x	x
COc1ccc(-n2c(=S)[nH]c3[nH]ncc3c2=O)cc1	3	-12	-7	0	2	23*	0	4
Cn1c(SCC(=O)NC2CC2)nnc1-c1cccs1	6	-2	-2	-7	3	-13	x	x
CC(C)CNC(=O)CN1c2cccc3cccc(c23)S1(=O)=O	28	1	-2	-8	-1	-19	x	x
COc1cccc(OCC(=O)N2CCCc3ccccc32)c1	23	-11	-12	-10	11	-7	x	x
Cc1ccc(C(=O)NCC(c2ccco2)N2CCc3ccccc3C2)cc1C (stereo unspecified)	17	-28	-25	-36	12	x	x	x
CN(C)CCCN(C(=O)CCc1ccccc1)c1nc2ccc(Br)cc2s1	8	35	1	-17	17	24*	68*	73*
